In brackets after ≈: the same amount, converted by molar mass. Activity calls are given as the source filed them. The rule behind the calls is not given here.
How the values were obtained:
Format in all cases: functional
[1] = test system: Mycobacterium tuberculosis; test: Antimycobacterial activity against rifampicin-resistant Mycobacterium tuberculosis ATCC 35338 after 7 days by resazurin microtitre assay
Outline: (§1)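 REMA MIC. Strains kept on Ogawa-Kudoh medium 14 days at 37 °C. Suspension vortexed and adjusted to McFarland tube 1 (3.2 × 10^6 cfu/mL), then diluted 1:20 in Middlebrook 7H9 with 10% OADC and glycerol. Compounds tested from 100 ug/mL down to 0.19 ug/mL. Incubated 7 days at 37 °C, resazurin added, 2 more days at 37 °C; colour change read.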

[2] = test system: Mycobacterium tuberculosis; test: Antimycobacterial activity against isoniazid-resistant Mycobacterium tuberculosis ATCC 35822 after 7 days by resazurin microtitre assay; outline: as §1
[3] = test system: Mycobacterium tuberculosis; test: Antimycobacterial activity against rifampicin-resistant Mycobacterium tuberculosis; outline: as §1

CC1(C)CCc2c(c3ccccc3c3nc(-c4ccccn4)[nH]c23)O1
MIC ([1]; ATCC 35338, 168 h): 19 µM (≈ 6.26 µg/mL)
MIC ([2]; ATCC 35822, 168 h): 19 µM (≈ 6.26 µg/mL)

CC1(C)CCc2c(c3ccccc3c3nc(-c4ccc(C#N)cc4)oc23)O1
MIC ([1]; ATCC 35338, 168 h): 4.4 µM (≈ 1.56 µg/mL)
MIC ([2]; ATCC 35822, 168 h): 8.8 µM (≈ 3.12 µg/mL)

CC1(C)CCc2c(c3ccccc3c3nc(-c4cc5ccccc5cn4)[nH]c23)O1
MIC ([1]; ATCC 35338, 168 h): ≤ 2 µM
MIC ([2]; ATCC 35822, 168 h): ≤ 2 µM

COc1ccccc1-c1nc2c([nH]1)c1c(c3ccccc32)OC(C)(C)CC1
MIC ([1]; ATCC 35338, 168 h): 17.4 µM (≈ 6.24 µg/mL)
MIC ([2]; ATCC 35822, 168 h): 17.4 µM (≈ 6.24 µg/mL)

CC1(C)CCc2c(c3ccccc3c3nc(-c4cccc([N+](=O)[O-])c4)[nH]c23)O1
MIC [1]: inactive
MIC [2]: inactive

CC1(C)CCc2c(c3ccccc3c3nc(-c4ccc([N+](=O)[O-])cc4)[nH]c23)O1
MIC [1]: inactive
MIC ([2]; ATCC 35822, 168 h): 4.2 µM (≈ 1.57 µg/mL)

CC1(C)CCc2c(c3ccccc3c3nc(-c4ccc(C#N)cc4)[nH]c23)O1
MIC [1]: inactive
MIC [2]: inactive

CC1(C)CCc2c(c3ccccc3c3nc(-c4cccc(Br)c4)[nH]c23)O1
MIC ([1]; ATCC 35338, 168 h): 15.3 µM (≈ 6.23 µg/mL)
MIC ([2]; ATCC 35822, 168 h): 15.3 µM (≈ 6.23 µg/mL)

CC1(C)CCc2c(c3ccccc3c3nc(-c4ccc(Cl)cc4)[nH]c23)O1
MIC ([1]; ATCC 35338, 168 h): 17.2 µM (≈ 6.24 µg/mL)
MIC ([2]; ATCC 35822, 168 h): 17.2 µM (≈ 6.24 µg/mL)

CC1(C)CCc2c(c3ccccc3c3nc(-c4ccccc4C#N)oc23)O1
MIC ([1]; ATCC 35338, 168 h): 17.6 µM (≈ 6.24 µg/mL)
MIC ([2]; ATCC 35822, 168 h): 17.6 µM (≈ 6.24 µg/mL)

C=CCC1=C(O)C(=O)c2ccccc2C1=O
MIC ([1]; ATCC 35338, 168 h): 117 µM (≈ 25 µg/mL)
MIC ([2]; ATCC 35822, 168 h): 467 µM (≈ 100 µg/mL)

CC1(C)CCc2c(c3ccccc3c3nc(-c4ccc(F)cc4)[nH]c23)O1
MIC ([1]; ATCC 35338, 168 h): 18 µM (≈ 6.24 µg/mL)
MIC ([2]; ATCC 35822, 168 h): 18 µM (≈ 6.24 µg/mL)

CC1(C)CCc2c(c3ccccc3c3nc(-c4ccccc4)[nH]c23)O1
MIC ([1]; ATCC 35338, 168 h): > 304 µM
MIC ([2]; ATCC 35822, 168 h): 38 µM (≈ 12.5 µg/mL)

CC1(C)CCc2c(c3ccccc3c3nc(-c4cccc(C#N)c4)[nH]c23)O1
MIC [1]: inactive
MIC [2]: inactive

CC1(C)CCc2c(c3ccccc3c3nc(-c4cccnc4)[nH]c23)O1
MIC [1]: inactive
MIC [2]: inactive

CC1(C)CCc2c(c3ccccc3c3nc(-c4ccccc4[N+](=O)[O-])[nH]c23)O1
MIC ([1]; ATCC 35338, 168 h): 33.5 µM (≈ 12.5 µg/mL)
MIC ([2]; ATCC 35822, 168 h): 16.7 µM (≈ 6.24 µg/mL)

CO[C@H]1/C=C/O[C@@]2(C)Oc3c(C)c(O)c4c(O)c(c(/C=N/N5CCN(C)CC5)c(O)c4c3C2=O)NC(=O)/C(C)=C\C=C\[C@H](C)[C@H](O)[C@@H](C)[C@@H](O)[C@@H](C)[C@H](OC(C)=O)[C@@H]1C [RIFAMPIN]
MIC ([1]; ATCC 35338, 168 h): > 4.8 µM
MIC ([2]; ATCC 35822, 168 h): ≤ 0.1 µM

Cc1ccc(-c2nc3c(o2)c2c(c4ccccc43)OC(C)(C)C2)cc1
MIC ([2]; ATCC 35822, 168 h): > 304 µM

CC1CC2=C(O1)c1ccccc1C(=O)C2=O (stereo not given)
MIC [1]: inactive
MIC [2]: inactive

CC1(C)CCc2c(c3ccccc3c3nc(-c4ccccc4C(F)(F)F)[nH]c23)O1
MIC ([1]; ATCC 35338, 168 h): 2 µM (≈ 0.793 µg/mL)
MIC ([2]; ATCC 35822, 168 h): 4 µM (≈ 1.59 µg/mL)

NNC(=O)c1ccncc1 [ISONIAZID]
MIC ([1]; ATCC 35338, 168 h): ≤ 0.4 µM
MIC ([2]; ATCC 35822, 168 h): 7.3 µM (≈ 1 µg/mL)

CC1(C)CCc2c(c3ccccc3c3nc(-c4ccccc4Br)[nH]c23)O1
MIC ([1]; ATCC 35338, 168 h): 15.3 µM (≈ 6.23 µg/mL)
MIC ([2]; ATCC 35822, 168 h): 15.3 µM (≈ 6.23 µg/mL)

CC1(C)CCc2c(c3ccccc3c3nc(-c4cccc(C(F)(F)F)c4)[nH]c23)O1
MIC ([1]; ATCC 35338, 168 h): 4 µM (≈ 1.59 µg/mL)
MIC ([2]; ATCC 35822, 168 h): 4 µM (≈ 1.59 µg/mL)

Cc1ccc(-c2nc3c([nH]2)c2c(c4ccccc43)OC(C)(C)C2)cc1
MIC ([1]; ATCC 35338, 168 h): 304 µM (≈ 100 µg/mL)
MIC ([2]; ATCC 35822, 168 h): > 304 µM

CC1Cc2c(c3ccccc3c3nc(-c4ccc([N+](=O)[O-])cc4)oc23)O1 (stereo not given)
MIC ([1]; ATCC 35338, 168 h): 289 µM (≈ 100 µg/mL)
MIC ([2]; ATCC 35822, 168 h): > 289 µM

CC1(C)Cc2c(c3ccccc3c3nc(-c4ccccc4)[nH]c23)O1
MIC ([1]; ATCC 35338, 168 h): 318 µM (≈ 100 µg/mL)
MIC ([2]; ATCC 35822, 168 h): > 318 µM

CC1(C)CCc2c(c3ccccc3c3nc(-c4cccc(C#N)c4)oc23)O1
MIC ([1]; ATCC 35338, 168 h): 17.6 µM (≈ 6.24 µg/mL)
MIC ([2]; ATCC 35822, 168 h): 17.6 µM (≈ 6.24 µg/mL)

CC1(C)CCc2c(c3ccccc3c3nc(-c4ccc(C(F)(F)F)cc4)[nH]c23)O1
MIC [1]: inactive
MIC [2]: inactive

CC1(C)Cc2c(c3ccccc3c3nc(-c4ccc([N+](=O)[O-])cc4)oc23)O1
MIC ([2]; ATCC 35822, 168 h): > 278 µM

CC1(C)CCc2c(c3ccccc3c3nc(-c4ccc(Br)cc4)[nH]c23)O1
MIC [1]: inactive
MIC [2]: inactive

Cc1ccccc1-c1nc2c([nH]1)c1c(c3ccccc32)OC(C)(C)CC1
MIC ([1]; ATCC 35338, 168 h): 4.5 µM (≈ 1.54 µg/mL)
MIC ([2]; ATCC 35822, 168 h): 4.5 µM (≈ 1.54 µg/mL)

CC1(C)CCc2c(c3ccccc3c3nc(-c4cnc5ccccc5c4)[nH]c23)O1
MIC [1]: inactive
MIC [2]: inactive

C=CCC1Cc2c(c3ccccc3c3nc4ccccc4nc23)OC1(C)C (stereo not given)
MIC [3]: 0.78 µg/mL (≈ 2.2 µM)

CC1(C)CCc2c(c3ccccc3c3nc(-c4cccc(F)c4)[nH]c23)O1
MIC ([1]; ATCC 35338, 168 h): 18 µM (≈ 6.24 µg/mL)
MIC ([2]; ATCC 35822, 168 h): 18 µM (≈ 6.24 µg/mL)

Source: ChEMBL document CHEMBL2157923, “1,3-Azoles from ortho-naphthoquinones: synthesis of aryl substituted imidazoles and oxazoles and their potent activity against Mycobacterium tuberculosis” (Bioorg Med Chem, 2012)
